The text below walks through data of ChEMBL document CHEMBL2163223, “Synthesis and evaluation of novel α-fluorinated (E)-3-((6-methylpyridin-2-yl)ethynyl)cyclohex-2-enone-O-methyl oxime (ABP688) derivatives as metabotropic glutamate receptor subtype 5 PET radiotracers” (J Med Chem, 2012).

Series [1] has as its target T1, Metabotropic glutamate receptor 5 (Rattus norvegicus, UniProt P31424). The series is described as follows: Displacement of [3H]-ABP688 from mGluR5 receptor in Sprague-Dawley rat brain after 45 mins by beta counting. A digest of the protocol:
(§1)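 0.1 mg protein incubated in triplicate at ambient temperature with 2 nM [3H]-ABP688 and competitor 10 pM–100 μM for 45 min. Nonspecific binding from 100 μM MMPEP. Filtered, β-counted.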

In another series the test system is Plasma. The series is described as follows: Metabolic stability of the compound in rat plasma at 7 to 8 MBq after 2 hrs by HPLC analysis. The class given is ADME, cell-free. The note with it: in the assay text read “21 MBq” for “7 to 8 MBq”. A digest of the protocol: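 Radiotracer (21 MBq) incubated at 37 °C for up to 2 h in phosphate buffer (4 mM KH2PO4/Na2HPO4, 155 mM NaCl, pH 7.4) or rat plasma. Samples taken at several time points, quenched with ice-cold MeCN. Plasma samples centrifuged at 12000g for 10 min. Samples filtered; supernatants analyzed by radio-HPLC on a reversed-phase C18 column with 70% aq MeCN.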

Series [2] addresses T1, Metabotropic glutamate receptor 5. As to the kind of experiment: Binding affinity to mGluR5 receptor in Sprague-Dawley rat brain by beta counting. A digest of the protocol: as §1
Series [3] is described as follows: Chemical stability in phosphate buffer at 21 MBq at pH 7.4 after 2 hrs by HPLC analysis. The note with it: pH 7.4, 2 h.
Series [4] is described as follows: Lipophilicity, log D of the compound at pH 7.4 using shake flask method. The class given is physicochemical. The note with it: buffer.
Series [5] in a line: Lipophilicity, log D of the compound at pH 7.4 by HPLC analysis. Type of series: physicochemical. The settings on record: buffer.
Series [6] deals with Metabotropic glutamate receptor 5 (Rattus norvegicus) (UniProt P31424). The series is described as follows: Binding affinity to mGluR5 receptor in Wistar rat brain at 1 to 10 nM after 45 mins by autoradiography in presence of ABP688. The note with it: tested as the 18F-labelled form. A digest of the protocol: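 Horizontal brain slices (20 μm) from a male Wistar rat were thawed and preincubated on ice for 10 min in HEPES buffer with 0.1% BSA. They were then incubated with 1 or 10 nM radiotracer, alone or with 100 nM ABP688, in HEPES for 45 min at ambient temperature. Washed on ice in HEPES/0.1% BSA, then twice in HEPES (3 min each), and dipped in water.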

Active and inactive are the calls of the source. No cut-off for these calls is given here.

T1 sequence (P31424 whole entry): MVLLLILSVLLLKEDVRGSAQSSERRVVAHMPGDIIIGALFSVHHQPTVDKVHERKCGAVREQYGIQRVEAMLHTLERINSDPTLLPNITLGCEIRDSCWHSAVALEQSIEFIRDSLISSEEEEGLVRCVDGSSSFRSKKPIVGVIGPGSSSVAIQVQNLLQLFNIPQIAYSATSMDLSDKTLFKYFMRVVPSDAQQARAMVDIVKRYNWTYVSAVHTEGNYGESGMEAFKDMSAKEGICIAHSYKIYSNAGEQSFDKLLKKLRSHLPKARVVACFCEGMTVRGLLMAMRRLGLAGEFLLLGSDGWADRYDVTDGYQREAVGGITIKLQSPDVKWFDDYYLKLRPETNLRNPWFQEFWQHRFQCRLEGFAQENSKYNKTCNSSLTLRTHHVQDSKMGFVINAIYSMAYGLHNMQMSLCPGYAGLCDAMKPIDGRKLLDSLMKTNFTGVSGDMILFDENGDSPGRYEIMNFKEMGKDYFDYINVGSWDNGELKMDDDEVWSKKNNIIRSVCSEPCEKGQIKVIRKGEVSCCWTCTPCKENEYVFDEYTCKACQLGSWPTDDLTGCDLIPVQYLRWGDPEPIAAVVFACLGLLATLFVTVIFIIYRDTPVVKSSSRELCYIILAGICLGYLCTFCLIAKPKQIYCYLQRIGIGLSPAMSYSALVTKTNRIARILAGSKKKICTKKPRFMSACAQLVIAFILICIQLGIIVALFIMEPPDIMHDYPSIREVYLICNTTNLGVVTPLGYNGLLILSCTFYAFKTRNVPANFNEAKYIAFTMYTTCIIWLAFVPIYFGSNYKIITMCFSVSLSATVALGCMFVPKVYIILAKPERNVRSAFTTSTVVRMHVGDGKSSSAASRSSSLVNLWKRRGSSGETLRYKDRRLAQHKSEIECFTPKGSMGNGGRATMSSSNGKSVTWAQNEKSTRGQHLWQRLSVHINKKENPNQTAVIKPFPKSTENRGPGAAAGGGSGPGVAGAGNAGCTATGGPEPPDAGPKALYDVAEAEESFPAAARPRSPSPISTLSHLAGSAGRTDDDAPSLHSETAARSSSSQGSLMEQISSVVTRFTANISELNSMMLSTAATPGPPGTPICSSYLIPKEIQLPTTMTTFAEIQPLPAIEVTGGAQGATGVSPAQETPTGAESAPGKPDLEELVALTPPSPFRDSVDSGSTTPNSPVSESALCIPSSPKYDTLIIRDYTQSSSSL
Metabotropic glutamate receptor 5 (Rattus norvegicus), sequence (P31424 21-1203 limits assumed): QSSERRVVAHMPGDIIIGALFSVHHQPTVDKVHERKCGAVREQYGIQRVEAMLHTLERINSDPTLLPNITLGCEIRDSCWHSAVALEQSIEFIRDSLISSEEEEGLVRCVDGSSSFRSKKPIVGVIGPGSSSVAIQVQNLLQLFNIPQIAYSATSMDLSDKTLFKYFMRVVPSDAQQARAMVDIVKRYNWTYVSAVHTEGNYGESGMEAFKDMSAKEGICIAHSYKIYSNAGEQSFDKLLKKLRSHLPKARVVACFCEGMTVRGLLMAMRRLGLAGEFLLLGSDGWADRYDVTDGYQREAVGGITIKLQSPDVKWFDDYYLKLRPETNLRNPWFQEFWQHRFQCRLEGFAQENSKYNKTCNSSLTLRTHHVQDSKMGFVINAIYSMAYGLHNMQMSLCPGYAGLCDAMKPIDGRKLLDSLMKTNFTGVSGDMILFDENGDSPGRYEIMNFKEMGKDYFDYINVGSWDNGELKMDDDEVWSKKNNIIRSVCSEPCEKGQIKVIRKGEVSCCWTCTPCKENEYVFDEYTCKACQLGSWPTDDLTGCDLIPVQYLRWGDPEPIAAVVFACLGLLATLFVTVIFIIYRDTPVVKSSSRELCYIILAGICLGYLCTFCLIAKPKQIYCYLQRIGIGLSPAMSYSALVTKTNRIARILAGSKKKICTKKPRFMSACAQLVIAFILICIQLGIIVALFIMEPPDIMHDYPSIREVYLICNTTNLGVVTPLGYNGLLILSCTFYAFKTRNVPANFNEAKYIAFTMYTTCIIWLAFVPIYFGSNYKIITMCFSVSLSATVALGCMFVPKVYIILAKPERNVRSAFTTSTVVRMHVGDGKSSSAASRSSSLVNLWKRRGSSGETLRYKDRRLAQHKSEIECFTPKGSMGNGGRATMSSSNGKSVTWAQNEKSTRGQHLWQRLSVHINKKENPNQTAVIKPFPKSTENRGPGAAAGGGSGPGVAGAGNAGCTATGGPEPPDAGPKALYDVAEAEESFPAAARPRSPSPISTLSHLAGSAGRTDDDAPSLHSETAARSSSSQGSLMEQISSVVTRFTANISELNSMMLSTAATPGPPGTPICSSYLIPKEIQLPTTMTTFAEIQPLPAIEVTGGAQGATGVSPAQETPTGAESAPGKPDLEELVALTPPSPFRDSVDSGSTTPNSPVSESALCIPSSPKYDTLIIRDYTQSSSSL

In general, Ki refers to the dissociation constant of the complex between target and ligand, obtained from inhibition or displacement. Regarding `CCO/N=C1/C=C(C#Cc2ccccn2)CCC1F` (stereo unspecified), the Ki in series [1] turned out to be 5.7 nM. With `CO/N=C1/C=C(C#Cc2ccccn2)CCC1F` (stereo unspecified), in series [1], the affinity corresponds to a Ki of 3.4 nM.

`CO/N=C1/C=C(C#Cc2cccc(C)n2)CCC1F` (stereo unspecified): the affinity in series [1], expressed as Ki, was 8.5 nM. As a reminder, the Kd is the concentration at which binding is half-saturated. Read a high Kd as a looser complex. Regarding `CCO/N=C1\C=C(C#Cc2ccccn2)CCC1[18F]` (stereo unspecified), the Stability result (in the series with Plasma; in series [3]) was “Stable” throughout. In series [2], this compound came in with a Kd of 70 nM. In the case of `CCO/N=C1/C=C(C#Cc2cccc(C)n2)CCC1F` (stereo unspecified), the affinity in series [1], expressed as Ki, was 13 nM. In general, logD refers to the decadic logarithm of the distribution of all forms, ionised or not, between an organic phase and buffer at a given pH. Higher therefore signals a more lipophilic compound. For `CCO/N=C1\C=C(C#Cc2ccccn2)CCC1F` (stereo unspecified), in series [1], the Ki worked out at 31.2 nM. For the same compound, the logD in series [4] came out at 3.5; in series [5] it was 2.1. For the same compound, the result in series [6] was Active.
